According to ChEMBL document CHEMBL1153517, “Synthesis and biological evaluation of imidazole thioacetanilides as novel non-nucleoside HIV-1 reverse transcriptase inhibitors” (Bioorg Med Chem, 2009):

Assays:
[1] = system: Human immunodeficiency virus 1; assay: Antiviral activity against wild type HIV1 by MTT assay; type: functional, organism-based
[2] = system: Human immunodeficiency virus 1; assay: Antiviral activity against […] HIV1 bearing reverse transcriptase K103/Y181C mutation by MTT assay; type: functional, organism-based
[3] = Selectivity index, ratio of CC50 for human MT4 cells to EC50 for HIV2 ROD; type: toxicity, cell-based; settings: for selectivity ratio: MT4 cells, read-out: Ratio CC50/EC50; for Ratio CC50/EC50: mt4
How it was run: (§1)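 Ratio of CC₅₀ to EC₅₀. Both come from a 5-day MTT assay in MT-4 cells, using parallel mock-infected wells and wells infected with the named virus strain (100–300 CCID₅₀), with serial fivefold compound dilutions in triplicate.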

[4] = system: Human immunodeficiency virus 1; assay: Antiviral activity against HIV1 3B infected in human MT4 cells assessed as virus-induced cytopathic effect by MTT assay; type: functional, organism-based; settings: Human immunodeficiency virus 1, 3B
How it was run: (§2)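 MT-4 cells (exponentially growing, resuspended at 6 × 10⁵ cells/mL) are infected with HIV-1 IIIB or HIV-2 ROD stock at 100–300 CCID₅₀. Serial fivefold compound dilutions are added at the start, in triplicate wells. After 5 days, viability is read by MTT reduction at OD540, using the median OD of three wells. EC₅₀ is the concentration giving 50% protection from the viral cytopathic effect.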

[5] = system: Human immunodeficiency virus 2; assay: Antiviral activity against HIV2 ROD infected in human MT4 cells assessed as virus-induced cytopathic effect by MTT assay; type: functional, organism-based; settings: Human immunodeficiency virus 2, ISOLATE ROD; how it was run: as §2
[6] = Cytotoxicity against human MT4 cells by MTT assay; type: cell-based
How it was run: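 Mock-infected MT-4 cells (6 × 10⁵ cells/mL) are run in parallel triplicate wells with serial fivefold compound dilutions and culture medium in place of virus. After 5 days, MTT formazan is read at OD540, using the median OD of three wells. CC₅₀ is the concentration that cuts absorbance of the mock-infected control by 50%.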

[7] = Selectivity index, ratio of CC50 for human MT4 cells to EC50 for HIV1 3B; type: toxicity, cell-based; settings: for selectivity ratio: MT4 cells, read-out: Ratio CC50/EC50; for Ratio CC50/EC50: mt4; how it was run: as §1

Row | Compound | EC50 [1] [µM] | EC50 [2] [µM] | IC50 [1] [µM] | selectivity ratio [3] | EC50 [4] [µM] | EC50 [5] [µM] | CC50 [6] [µM] | selectivity ratio [7] | Ratio CC50/EC50 [3] | Ratio CC50/EC50 [7]
1 | Cc1ccc(NC(=O)CSc2nnc(C)n2-c2ccccc2)c(Br)c1 | 0.1 | 1.3 | – | – | – | – | – | – | – | –
2 | Cc1cc(C)c(-n2nnnc2SCC(=O)Nc2ccccc2Cl)c(C)c1 | – | – | 0.005 | – | – | – | – | – | – | –
3 | Cc1ccccc1NC(=O)CSc1nccn1-c1ccc(Cl)cc1 | – | – | – | < 1 | 35.4 | > 160 | 160 | 5 | – | –
4 | O=C(CSc1nccn1-c1ccc(Cl)cc1)Nc1ccccc1Cl | – | – | – | – | ≥ 11.7 | > 330 | > 330 | – | Not Active | Not Active
5 | Cc1ccccc1NC(=O)CSc1nccn1-c1cccc2ccccc12 | – | – | – | < 1 | 2.46 | > 34.6 | 34.6 | 14 | – | –
6 | O=C(CSc1nccn1-c1cccc2ccccc12)Nc1ccccc1F | – | – | – | < 1 | 1.78 | > 34.7 | 34.7 | 20 | – | –
7 | Cc1ccc(NC(=O)CSc2nccn2-c2cccc3ccccc23)c(Br)c1 | – | – | – | < 1 | 0.73 | > 29.4 | 29.4 | 40 | – | –
8 | COc1ccc(-n2ccnc2SCC(=O)Nc2ccccc2C)cc1 | – | – | – | – | 155 | > 354 | > 354 | > 2 | Not Active | –
9 | O=C(CSc1nccn1-c1ccc(Cl)cc1)Nc1ccccc1Br | – | – | – | – | 15.8 | > 296 | > 300 | > 19 | Not Active | –
10 | Cc1ccc(-n2ccnc2SCC(=O)Nc2ccccc2C)cc1 | – | – | – | < 1 | 30.9 | > 147 | 147 | 5 | – | –
11 | O=C(CSc1nccn1-c1ccc(Cl)cc1)Nc1ccccc1[N+](=O)[O-] | – | – | – | – | 4.86 | > 321 | > 321 | > 66 | Not Active | –
12 | COc1ccc(-n2ccnc2SCC(=O)Nc2ccccc2[N+](=O)[O-])cc1 | – | – | – | < 1 | 17.9 | > 161 | 161 | > 9 | – | –
13 | Cc1ccc(-n2ccnc2SCC(=O)Nc2ccc(C)cc2Br)cc1 | – | – | – | < 1 | > 80.8 | > 80.8 | 80.8 | 66 | – | –
14 | Cc1ccc(-n2ccnc2SCC(=O)Nc2ccccc2F)cc1 | – | – | – | < 1 | > 37.9 | > 37.9 | 37.9 | < 1 | – | –
15 | Cc1ccc(-n2ccnc2SCC(=O)Nc2ccccc2Cl)cc1 | – | – | – | < 1 | 4.97 | > 33.7 | 33.7 | 7 | – | –
16 | O=C(CSc1nccn1-c1cccc2ccccc12)Nc1ccccc1Cl | – | – | – | < 1 | 0.2 | > 35.2 | 35.2 | 170 | – | –
17 | O=C(CSc1nccn1-c1cccc2ccccc12)Nc1ccccc1[N+](=O)[O-] | – | – | – | < 1 | 0.18 | > 28.8 | 28.8 | 162 | – | –
18 | COc1ccc(-n2ccnc2SCC(=O)Nc2ccccc2F)cc1 | – | – | – | – | > 42 | > 42 | ≥ 42 | – | Not Active | Not Active
19 | COc1ccc(-n2ccnc2SCC(=O)Nc2ccccc2Br)cc1 | – | – | – | – | ≥ 18.4 | > 299 | > 299 | – | Not Active | –
20 | Cc1ccc(-n2ccnc2SCC(=O)Nc2ccccc2Br)cc1 | – | – | – | < 1 | 5.15 | > 39.3 | 39.3 | 8 | – | –
21 | Cc1ccc(-n2ccnc2SCC(=O)Nc2ccccc2[N+](=O)[O-])cc1 | – | – | – | < 1 | 1.03 | > 131 | 131 | 126 | – | –
22 | O=C(CSc1nccn1-c1ccc(Cl)cc1)Nc1ccccc1F | – | – | – | – | 43.8 | > 345 | > 345 | > 8 | Not Active | –
23 | Cc1ccc(NC(=O)CSc2nccn2-c2ccc(Cl)cc2)c(Br)c1 | – | – | – | < 1 | ≥ 55.2 | > 204 | 221 | 64 | – | –
24 | O=C(CSc1nccn1-c1cccc2ccccc12)Nc1ccccc1Br | – | – | – | < 1 | 0.64 | > 30.5 | 30.5 | 48 | – | –
25 | COc1ccc(-n2ccnc2SCC(=O)Nc2ccccc2Cl)cc1 | – | – | – | – | 32.3 | > 334 | > 334 | > 10 | Not Active | –
26 | COc1ccc(-n2ccnc2SCC(=O)Nc2ccc(C)cc2Br)cc1 | – | – | – | < 1 | > 25.8 | > 25.8 | 25.8 | < 1 | – | –
27 | CC(C)Nc1cccnc1N1CCN(C(=O)c2cc3cc(NS(C)(=O)=O)ccc3[nH]2)CC1 [DELAVIRDINE] | – | – | – | – | – | – | > 3.83 | > 12 | – | –
28 | O=C1Nc2ccc(Cl)cc2[C@@](C#CC2CC2)(C(F)(F)F)O1 [EFAVIRENZ] | – | – | – | – | – | – | > 6.34 | > 1430 | – | –
29 | Cc1ccnc2c1NC(=O)c1cccnc1N2C1CC1 [NEVIRAPINE] | – | – | – | – | – | – | > 15 | – | – | –
30 | Cc1cn([C@H]2C[C@H](N=[N+]=[N-])[C@@H](CO)O2)c(=O)[nH]c1=O [ZIDOVUDINE] | – | – | – | – | – | – | > 93.5 | > 6190 | – | –
